Experimental data from different studies.
Compare with care: the assays were run in different laboratories.
Pah: Phenylalanine-4-hydroxylase (Pah, Rattus norvegicus, UniProt P04176)
SULT2A1: Sulfotransferase 2A1 (SULT2A1, Homo sapiens, UniProt Q06520)
VHL: von Hippel-Lindau disease tumor suppressor (VHL, Homo sapiens, UniProt P40337)

O=C(O)c1cccc(NC(=S)NC(=O)c2ccc3ccccc3c2)c1
Kd (Stromal cell-derived factor 1 (CXCL12, Homo sapiens, UniProt P48061); binding, NMR): 64 µM

N[C@@H](Cc1ccccc1)C(=O)O
Kd (Pah; binding, fluorescence; pH 7.5): 54 µM

NC(=O)c1ccc[n+]([C@@H]2O[C@H](COP(=O)(O)OP(=O)(O)OC[C@H]3O[C@@H](n4cnc5c(N)ncnc54)[C@H](O)[C@@H]3O)[C@@H](O)[C@H]2O)c1
Kd (mdh (Escherichia coli, UniProt P61889); binding, ITC): 467 µM

Nc1ncnc2c1ncn2[C@@H]1O[C@H](COP(=O)(O)OS(=O)(=O)O)[C@@H](OP(=O)(O)O)[C@H]1O
Kd (SULT2A1; binding, fluorescence): 0.25 µM

CCCN1CCN(c2ccc(-c3cncc(Cl)c3N3CCC4(CCNC4=O)CC3)cc2)CC1
Kd (Serine/threonine-protein kinase MRCK beta (CDC42BPB, Homo sapiens, UniProt Q9Y5S2); cell-free assay; lysate): 4.03 µM

Cc1cnc(-c2ccc(-c3ccc(NC(=O)Nc4c(F)cc(F)cc4F)cc3F)c3c2C(=O)NC3)[nH]1
Kd (Serine/threonine-protein kinase 3 (STK3, Homo sapiens, UniProt Q13188); binding, competition with immobilised ligand): 0.0039 µM

Cc1ncsc1-c1ccc(CNC(=O)[C@@H]2C[C@H](O)CN2C(=O)[C@@H](NC(=O)C2(F)CC2)C(C)(C)C)c(OCCOc2ccc(CN3CCN(c4cc(-c5ccccc5O)nnc4N)CC3)cc2)c1
Kd (VHL; binding, SPR): > 10 µM

Cc1cc(Nc2cc3ncccc3c(N[C@@H]3C[C@H]4CC[C@@H](C3)N4CCC#N)n2)n[nH]1
Kd (Cyclin-dependent kinase 4, with cyclin D3 (CDK4, Homo sapiens, UniProt P11802); binding, competition with immobilised ligand): 0.028 µM

Nc1ncnc2c1ncn2[C@@H]1O[C@H](COP(=O)(O)O)[C@@H](OP(=O)(O)O)[C@H]1O
Kd (SULT2A1; binding, fluorescence): 0.55 µM

Cc1cc2nc3c(=O)[nH]c(=O)nc-3n(C[C@H](O)[C@H](O)[C@H](O)COP(=O)(O)OP(=O)(O)OC[C@H]3O[C@@H](n4cnc5c(N)ncnc54)[C@H](O)[C@@H]3O)c2cc1C
Kd (Nuclear receptor coactivator 3 (Homo sapiens, UniProt Q9Y6Q9); binding; lysate): 0.015 µM

CSCC[C@H](N)C(=O)O
Kd (Pah; binding, fluorescence; pH 7.5): 24000 µM

c1cncc(-c2cccc(Nc3nccc(NC4CCCCC4)n3)c2)c1
Kd (Ribosomal protein S6 kinase alpha-1, N-terminal kinase domain (RPS6KA1, Homo sapiens, UniProt Q15418); binding, competition with immobilised ligand): 4.4 µM

Cc1ncsc1-c1ccc(CNC(=O)[C@@H]2C[C@@H](O)CN2C(=O)[C@@H](NC(=O)C2(F)CC2)C(C)(C)C)c(OCCOCCOCCN2CCN(c3cc(-c4ccccc4O)nnc3N)CC2)c1
Kd (VHL; binding, SPR): 0.098 µM
